# Test: Ratio of PTK787 GI50 to compound GI50 for HMVEC after 4 days by MTT assay
# Assay type: functional, Homo sapiens
# Details: not given
row,Compound,RatioGI50
1,COc1cc2c(Nc3ccc(F)c(Cl)c3)nnnc2cc1OCCCCl,4

# Test: Growth inhibition of HMVEC after 4 days by MTT assay
# Assay type: functional
# Details: Homo sapiens, 96 h
# Procedure, shortened: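 Human microvascular endothelial cells were grown in DMEM with 4 mM L-glutamine, 4.50 g/L glucose and 10% heat-inactivated FBS. Cells were seeded at 2 × 10³/well for 24 h, then exposed to a range of compound concentrations for 4 days at 37 °C. MTT (2 mg/mL) was added, cells were dissolved in DMSO, and A570 was read. Growth inhibition is relative to untreated cells. GI50 is the mean of three independent experiments.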
row,Compound,GI50
1,COc1cc2c(Nc3ccc(C(F)(F)F)cc3)nnnc2cc1OCCCCl,44.4 µM
2,CCOc1cc2nnnc(Nc3ccc(Br)c(F)c3)c2cc1OC,73.3 µM
3,CCCCOc1cc2nnnc(Nc3ccc(C)cc3)c2cc1OC,> 80 µM
4,COc1cc2c(Nc3ccc(C)cc3)nnnc2cc1OCCCCl,17.1 µM
5,Clc1cc(Cl)cc(Nc2nnnc3ccc(Cl)nc23)c1,7.93 µM
6,CCOc1cc2nnnc(Nc3cccc(Cl)c3)c2cc1OC,60 µM
7,CCOc1cc2nnnc(Nc3ccc(F)c(C(F)(F)F)c3)c2cc1OC,31.7 µM
8,CCCCOc1cc2nnnc(Nc3ccc(Br)c(F)c3)c2cc1OC,> 80 µM
9,FC(F)(F)Oc1cccc(Nc2nnnc3ccc(Cl)nc23)c1,4.28 µM
10,CCOc1cc2nnnc(Nc3cccc(C(F)(F)F)c3)c2cc1OC,> 80 µM
11,CCCCOc1cc2nnnc(Nc3ccc(F)c(C(F)(F)F)c3)c2cc1OC,16.1 µM
12,Fc1ccc(Nc2nnnc3ccc(Cl)nc23)cc1C(F)(F)F,10.8 µM
13,Clc1ccc(Nc2nnnc3ccc(Cl)nc23)cc1,10.5 µM
14,FC(F)(F)c1ccc(Nc2nnnc3ccc(Cl)nc23)cc1,8.06 µM
15,CCCCOc1cc2nnnc(Nc3ccc(C(F)(F)F)cc3)c2cc1OC,> 80 µM
16,CCOc1cc2nnnc(Nc3ccc(OC(F)(F)F)cc3)c2cc1OC,> 80 µM
17,CCCCCOc1cc2nnnc(Nc3ccc(F)cc3)c2cc1OC,> 80 µM
18,CCCCOc1cc2nnnc(Nc3cccc(Br)c3)c2cc1OC,16.8 µM
19,CCCCOc1cc2nnnc(Nc3ccc(F)cc3)c2cc1OC,> 80 µM

row,Compound,GI50
1,CCCCCOc1cc2nnnc(Nc3cccc(OC(F)(F)F)c3)c2cc1OC,42.6 µM
2,COc1cc2c(Nc3ccc(F)c(Cl)c3)nnnc2cc1OCCCCl,7.98 µM
3,CCCCCOc1cc2nnnc(Nc3cc(F)cc(F)c3)c2cc1OC,27.9 µM
4,CCOc1cc2nnnc(Nc3ccccc3F)c2cc1OC,> 80 µM
5,FC(F)(F)c1cccc(Nc2nnnc3ccc(Cl)nc23)c1,5.25 µM
6,CCCCOc1cc2nnnc(Nc3ccccc3F)c2cc1OC,> 80 µM
7,CCCCCOc1cc2nnnc(Nc3ccc(OC(F)(F)F)cc3)c2cc1OC,38 µM
8,FC(F)(F)Oc1ccc(Nc2nnnc3ccc(Cl)nc23)cc1,11.5 µM
9,CCCCOc1cc2nnnc(Nc3ccc(Cl)c(Cl)c3)c2cc1OC,15.5 µM
10,CCCCOc1cc2nnnc(Nc3ccc(OC(F)(F)F)cc3)c2cc1OC,30 µM
11,Fc1ccccc1Nc1nnnc2ccc(Cl)nc12,10.8 µM
12,CCOc1cc2nnnc(Nc3cccc(OC(F)(F)F)c3)c2cc1OC,23.3 µM
13,Clc1ccc2nnnc(Nc3cccc(Br)c3)c2n1,7.24 µM
14,CCCCCOc1cc2nnnc(Nc3ccc(Cl)cc3)c2cc1OC,25.3 µM
15,CCCCCOc1cc2nnnc(Nc3ccc(Br)c(F)c3)c2cc1OC,> 80 µM
16,CCOc1cc2nnnc(Nc3ccc(C(F)(F)F)cc3)c2cc1OC,> 80 µM
17,Clc1ccc(Nc2nnc(Cc3ccncc3)c3ccccc23)cc1,38.1 µM
18,CCOc1cc2nnnc(Nc3cccc(Br)c3)c2cc1OC,39.8 µM
19,Fc1cc(Nc2nnnc3ccc(Cl)nc23)ccc1Br,9.56 µM

# Source: ChEMBL document CHEMBL3085747, “Synthesis and biological evaluation of substituted 1,2,3-benzotriazines and pyrido[3,2-d]-1,2,3-triazines as inhibitors of vascular endothelial growth factor receptor-2” (2013)
